From ChEMBL document CHEMBL3124917, “Design, synthesis, and biological evaluation of deuterated C-aryl glycoside as a potent and long-acting renal sodium-dependent glucose cotransporter 2 inhibitor for the treatment of type 2 diabetes” (J Med Chem, 2014)

Tested on: Canis familiaris
Experiment: Antidiabetic activity in Beagle dog assessed as urinary glucose excretion at 0.03 mg/kg, po administered 1 hr prior to glucose challenge measured after 8 to 24 hrs relative to dapagliflozin
Format: functional, Canis lupus familiaris, Urine
Conditions: not given
Procedure, shortened: (§1)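 Overnight-fasted beagle dogs, n = 3 per group, given 0.03 mg/kg orally by gavage in 10% PEG400; vehicle controls received 10% PEG400. Oral glucose (2 g/kg, 5 mL/kg) given 1 h post-dose. Expressed as % of reference positive control; mean ± SD.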
In the case of [2H]C([2H])([2H])Oc1ccc(Cc2cc([C@@H]3O[C@H](CO)[C@@H](O)[C@H](O)[C@H]3O)ccc2Cl)cc1, the Activity is reported as 11200 mg.

Tested on: Canis familiaris
Experiment: Antidiabetic activity in Beagle dog assessed as urinary glucose excretion at 0.03 mg/kg, po administered 1 hr prior to glucose challenge measured after 1 to 8 hrs relative to dapagliflozin
Format: functional, Canis lupus familiaris, Urine
Conditions: not given
Procedure, shortened: as §1, with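 “post-dose. Urine collected in metabolic cages at 0–8 and 8–24 h, glucose read on a biochemistry analyzer.” for “post-dose.”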
[2H]C([2H])([2H])Oc1ccc(Cc2cc([C@@H]3O[C@H](CO)[C@@H](O)[C@H](O)[C@H]3O)ccc2Cl)cc1 showed an Activity of 3480 mg.

Tested on: Rattus norvegicus
Experiment: Antidiabetic activity in Sprague-Dawley rat assessed as reduction in blood glucose AUC at 1 mg/kg, po administered 1 hr prior to glucose challenge measured after 60 to 120 mins by oral glucose tolerance test relative to control
Format: functional
Parameters: scale not given: the % may be the effect or the level left
Conditions: not given
Procedure, shortened: (§2)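 Overnight-fasted male Sprague-Dawley rats, n = 5 per group, dosed orally at 0.1, 0.3, 1, 3 or 10 mg/kg in 30% PEG400 1 h before oral glucose challenge (20%, 2 g/kg). Blood glucose measured by glucometer from −60 to 120 min.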
[2H]C([2H])([2H])Oc1ccc(Cc2cc([C@@H]3O[C@H](CO)[C@@H](O)[C@H](O)[C@H]3O)ccc2Cl)cc1 gave an Activity of 26.7%.

Tested on: Rattus norvegicus
Experiment: Antidiabetic activity in Sprague-Dawley rat assessed as reduction in blood glucose AUC at 0.3 mg/kg, po administered 1 hr prior to glucose challenge measured after 60 to 120 mins by oral glucose tolerance test relative to control
Format: functional
Parameters: scale not given: the % may be the effect or the level left
Conditions: not given
Procedure, shortened: as §2
With [2H]C([2H])([2H])Oc1ccc(Cc2cc([C@@H]3O[C@H](CO)[C@@H](O)[C@H](O)[C@H]3O)ccc2Cl)cc1 the Activity was 20.7%.

Tested on: Rattus norvegicus
Experiment: Antidiabetic activity in Sprague-Dawley rat assessed as urinary glucose excretion at 1 mg/kg, po administered 1 hr prior to glucose challenge measured after 1 to 4 hrs relative to dapagliflozin
Format: functional, Urine
Conditions: not given
Procedure, shortened: (§3)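 Overnight-fasted Sprague-Dawley rats, n = 3 per group, dosed 1 mg/kg by oral gavage in 30% PEG400; controls received vehicle. Oral glucose (2 g/kg, 10 mL/kg) given 1 h post-dose. Urine collected in metabolic cages at 0–4 and 4–24 h, glucose measured on a biochemistry analyzer. Expressed as % of reference positive control; mean ± SD.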
Compound [2H]C([2H])([2H])Oc1ccc(Cc2cc([C@@H]3O[C@H](CO)[C@@H](O)[C@H](O)[C@H]3O)ccc2Cl)cc1 has an Activity of 251 mg.

Tested on: not listed separately
Experiment: Cmax in Sprague-Dawley rat at 1 mg/kg, po by LC-MS/MS analysis
Format: ADME, organism-based
Parameters: dose 1 mg/kg, route oral
Conditions: in vivo
Procedure, shortened: (§4)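 Male Sprague-Dawley rats, n = 4 per group, overnight-fasted. Oral gavage of 3 or 1 mg/kg in 30% PEG400; i.v. arm at 1 mg/kg. Orbital plexus blood taken under ether at 0.083–24 h; plasma deproteinized and assayed by LC-MS/MS. Noncompartmental parameters derived; mean ± SD reported.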
For [2H]C([2H])([2H])Oc1ccc(Cc2cc([C@@H]3O[C@H](CO)[C@@H](O)[C@H](O)[C@H]3O)ccc2Cl)cc1, the Cmax was 257 ng/mL.

Tested on: not listed separately
Experiment: AUC (0 to infinity) in Sprague-Dawley rat at 1 mg/kg, iv by LC-MS/MS analysis
Format: ADME, organism-based
Parameters: time infinity, dose 1 mg/kg, route intravenous
Conditions: plasma
Procedure, shortened: as §4
With [2H]C([2H])([2H])Oc1ccc(Cc2cc([C@@H]3O[C@H](CO)[C@@H](O)[C@H](O)[C@H]3O)ccc2Cl)cc1 the AUC(0-inf) was 1330 ng·h/mL.

Tested on: Rattus norvegicus
Experiment: Antidiabetic activity in Sprague-Dawley rat assessed as urinary glucose excretion at 1 mg/kg, po administered 1 hr prior to glucose challenge measured after 4 to 24 hrs relative to dapagliflozin
Format: functional, Urine
Conditions: not given
Procedure, shortened: as §3
Compound [2H]C([2H])([2H])Oc1ccc(Cc2cc([C@@H]3O[C@H](CO)[C@@H](O)[C@H](O)[C@H]3O)ccc2Cl)cc1 has an Activity of 1980 mg.

Target: T1, Sodium/glucose cotransporter 1 (Homo sapiens, UniProt P13866)
T1 sequence (P13866 whole entry): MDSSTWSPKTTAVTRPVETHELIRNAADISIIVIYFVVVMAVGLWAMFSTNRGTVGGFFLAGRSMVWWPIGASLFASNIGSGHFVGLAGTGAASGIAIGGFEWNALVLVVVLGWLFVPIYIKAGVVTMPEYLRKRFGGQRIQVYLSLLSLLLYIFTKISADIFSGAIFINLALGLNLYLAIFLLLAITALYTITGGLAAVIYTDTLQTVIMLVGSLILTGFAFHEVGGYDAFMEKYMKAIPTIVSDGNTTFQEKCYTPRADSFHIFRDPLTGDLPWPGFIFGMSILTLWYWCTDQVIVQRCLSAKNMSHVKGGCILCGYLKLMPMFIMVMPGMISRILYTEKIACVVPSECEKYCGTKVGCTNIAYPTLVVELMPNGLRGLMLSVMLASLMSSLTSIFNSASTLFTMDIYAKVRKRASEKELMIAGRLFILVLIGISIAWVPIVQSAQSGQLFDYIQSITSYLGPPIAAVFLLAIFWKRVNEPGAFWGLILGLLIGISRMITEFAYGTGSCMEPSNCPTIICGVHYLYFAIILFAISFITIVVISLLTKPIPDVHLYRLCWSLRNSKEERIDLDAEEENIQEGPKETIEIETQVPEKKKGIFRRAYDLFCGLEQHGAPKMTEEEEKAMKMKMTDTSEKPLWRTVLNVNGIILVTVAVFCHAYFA
Experiment: Inhibition of full length human SGLT1 assessed as methyl-alpha-D-[U-14C]glucopyranoside uptake after 2 hrs by cell-based topcount scintillation counting analysis
Conditions: not given
[2H]C([2H])([2H])Oc1ccc(Cc2cc([C@@H]3O[C@H](CO)[C@@H](O)[C@H](O)[C@H]3O)ccc2Cl)cc1 gave an IC50 of 900 nM.

Tested on: not listed separately
Experiment: Clearance in Sprague-Dawley rat at 1 mg/kg, iv by LC-MS/MS analysis
Format: ADME, organism-based
Parameters: dose 1 mg/kg, route intravenous
Conditions: in vivo
Procedure, shortened: as §4
Work on [2H]C([2H])([2H])Oc1ccc(Cc2cc([C@@H]3O[C@H](CO)[C@@H](O)[C@H](O)[C@H]3O)ccc2Cl)cc1 yielded a clearance of 12.7 mL/min/kg.

Tested on: Rattus norvegicus
Experiment: Antidiabetic activity in Sprague-Dawley rat assessed as reduction in blood glucose AUC at 0.1 mg/kg, po administered 1 hr prior to glucose challenge measured after 60 to 120 mins by oral glucose tolerance test relative to control
Format: functional
Parameters: scale not given: the % may be the effect or the level left
Conditions: not given
Procedure, shortened: as §2
In the case of [2H]C([2H])([2H])Oc1ccc(Cc2cc([C@@H]3O[C@H](CO)[C@@H](O)[C@H](O)[C@H]3O)ccc2Cl)cc1, the Activity is reported as 18.6%.
